Test results from ChEMBL document CHEMBL4382201 (J Med Chem, 2018).
pIC50: −log10 of the molar value. Values after ≈ are worked out from the molar mass of the structure shown. Active and inactive are the calls of the source. The rule behind the calls is not given here.

What was measured:
IGROV-1 = experiment: Growth inhibition of human IGROV1 cells after 48 hrs by SRB assay; assay type: functional; conditions: IGROV-1, 48 h
Summary of the method: (§1)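 NCI-60 five-dose screen at 100 µM, 10 µM, 1 µM, 100 nM and 10 nM. Incubation 48 h at 37 °C, 5% CO2, 100% humidity. Growth was expressed relative to the no-drug control and to the time-zero cell number, and GI50 was derived from these values.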

HOP-92 = experiment: Growth inhibition of human HOP92 cells after 48 hrs by SRB assay; assay type: functional; conditions: HOP-92, 48 h; summary of the method: as §1
[1] = Chemical stability of the compound in 100 mM pH 7 PBS buffer assessed as compound remaining at 10 mM at room temperature after 4 days; assay type: physicochemical; conditions: read-out: Stability
Summary of the method: (§2)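 Compound at 10 mM in 100 mM PBS (pH 6.0 or 7.4, prepared in D2O), diluted 9:1 with DMSO-d6. Kept at room temperature for 3-10 days. The fraction of intact compound was followed by NMR.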

SNB-75 = experiment: Growth inhibition of human SNB75 cells after 48 hrs by SRB assay; assay type: functional; conditions: SNB-75, 48 h; summary of the method: as §1
RPMI-8226 = experiment: Growth inhibition of human RPMI8226 cells after 48 hrs by SRB assay; assay type: functional; conditions: RPMI-8226, 48 h; summary of the method: as §1
[2] = Solubility of the compound in PBS buffer at 10 mM at pH 7.4 by UV-based analysis; assay type: physicochemical
Summary of the method: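 Compound (10 mM DMSO stock) was diluted into pH 7.4 buffer (ethanolamine/KH2PO4/potassium acetate/KCl) to a final 5% DMSO. After sonication and 18 h agitation the mixture was filtered and scanned by UV at 230-800 nm. Solubility was calculated from calibration plots made in 20% acetonitrile buffer, in quadruplicate, with solubility standards on each plate.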

[3] = Drug metabolism in DMSO-d6/PBS buffer assessed as 1-(2-chloroethyl)-5-(methoxycarbonyl)-1,2,3,4,5,7-hexahydrobenzo[g][1,3,6]thiadiazonin-9-ylboronic acid formation after 10 days in presence of GSH by IT-TOF mass analysis
[4] = Toxicity in CD1 mouse at 1.5 mg/kg/day, ip for 5 days per week measured after 3 months; assay type: organism-based; conditions: in vivo, 120 h
Summary of the method: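 Mice were dosed i.p. at 1.5 mg/kg per day, 5 days per week, over three months and observed for toxicity.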

K562 = experiment: Growth inhibition of human K562 cells after 48 hrs by SRB assay; assay type: functional; conditions: K562, 48 h; summary of the method: as §1
CCRF-CEM = experiment: Growth inhibition of human CCRF-CEM cells after 48 hrs by SRB assay; assay type: functional; summary of the method: as §1
dsDNA [5] = experiment: Induction of DNA-interstanded-cross-link formation in [32P]-labeled 49-mer duplex DNA (unknown origin) at 1 mM in presence of H2O2 after 16 hrs by PAGE relative to control; assay type: functional
Summary of the method: (§3)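 A 32P-labelled 49-mer, annealed with 1.5 equiv complement (65 °C for 3 min in 10 mM potassium phosphate pH 7, 100 mM NaCl, then slow cooling), was used at 1.0 µM before final dilution. Duplex was mixed with compound (final 1 mM), NaCl and potassium phosphate pH 8, with or without H2O2. Incubation 16 h at room temperature, formamide quench, then 20% denaturing PAGE.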

[6] = Drug metabolism in DMSO-d6/PBS buffer assessed as 1-(2-hydroxyethyl)-5-(methoxycarbonyl)-1,2,3,4,5,7-hexahydrobenzo[g][1,3,6]thiadiazonin-9-ylboronic acid formation after 10 days in presence of GSH by IT-TOF mass analysis
HT-29 = experiment: Growth inhibition of human HT-29 cells after 48 hrs by SRB assay; assay type: functional; conditions: HT-29, 48 h; summary of the method: as §1
SR = experiment: Growth inhibition of human SR cells after 48 hrs by SRB assay; assay type: functional; summary of the method: as §1
[7] = Chemical stability of the compound in 90% DMSO/PBS buffer assessed as compound remaining at pH 6 in presence of GSH; assay type: physicochemical
Summary of the method: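 Compound and GSH at a 1:2 ratio in DMSO-d6/PBS 9:1, pH 6.0, at room temperature. Compound-only and GSH-only samples served as controls. Intact compound was monitored by NMR.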

[8] = Drug metabolism in DMSO-d6/PBS buffer assessed as (S)-3-((2-amino-3-methoxy-3-oxopropylthio)methyl)-4-((2-chloroethyl)(2-hydroxyethyl)amino)phenylboronic acid formation after 10 days in presence of GSH by IT-TOF mass analysis
[9] = Solubility of the compound in 50% DMSO/PBS buffer at 10 mM pH 6 after 3 to 10 days by NMR analysis; assay type: physicochemical; conditions: pH 6, 10000 µM
[10] = Chemical stability of the compound in 100 mM pH 6 PBS buffer assessed as compound remaining at 10 mM at room temperature after 2 days; assay type: physicochemical; conditions: read-out: Stability; summary of the method: as §2
[11] = Chemical stability of the compound in 100 mM pH 7.4 PBS buffer assessed as compound remaining at 10 mM at room temperature after 2 days; assay type: physicochemical; conditions: read-out: Stability; summary of the method: as §2
MOLT-4 = experiment: Growth inhibition of human MOLT4 cells after 48 hrs by SRB assay; assay type: functional; conditions: MOLT-4, 48 h; summary of the method: as §1
[12] = Chemical stability of the compound in 100 mM pH 6 PBS buffer assessed as compound remaining at 10 mM at room temperature after 4 days; assay type: physicochemical; conditions: read-out: Stability; summary of the method: as §2
[13] = Chemical stability of the compound in 50% DMSO/PBS buffer assessed as compound remaining at pH 6 in presence of GSH after 48 hrs; assay type: physicochemical; conditions: 50% DMSO/PBS buffer with GSH, read-out: Stability
Summary of the method: (§4)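 Compound with GSH in DMSO-d6/PBS buffer 1:1, pH 6. Intact compound was followed by NMR over 24-48 h.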

[14] = Chemical stability of the compound in 50% DMSO/PBS buffer assessed as compound remaining at pH 6 in presence of GSH after 24 hrs; assay type: physicochemical; conditions: 50% DMSO/PBS buffer with GSH, read-out: Stability; summary of the method: as §4
MDA-MB-468 [15] = experiment: Growth inhibition of human MDA-MB-468 cells after 48 hrs by […]; assay type: functional, cell-based; conditions: MDA-MB-468, 48 h
MDA-MB-468 [16] = experiment: Growth inhibition of human MDA-MB-468 cells after 48 hrs by SRB assay; assay type: functional; conditions: MDA-MB-468, 48 h; summary of the method: as §1
Lymphocyte [17] = experiment: Induction of apoptosis in human CLL-derived lymphocytes up to 30000 nM after 24 hrs by Annexin V-FITC/propidium iodide-staining based flow cytometry; assay type: functional, cell-based
Summary of the method: (§5)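 Patient CLL lymphocytes isolated on Ficoll-Hypaque and held in RPMI 1640 with 10% autologous plasma at 1×10^7 cells/mL, fresh cells only. Cells were exposed to a concentration series for 24 h alongside time-matched untreated controls. Apoptosis was measured by annexin V-FITC/PI flow cytometry, at least 10,000 events per sample; each patient was analysed separately.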

SK-OV-3 = experiment: Growth inhibition of human SKOV3 cells after 48 hrs by SRB assay; assay type: functional; conditions: SK-OV-3, 48 h; summary of the method: as §1
[18] = Cytotoxicity against human CLL cells assessed as reduction in cell viability after 24 hrs; assay type: functional, cell-based; summary of the method: as §5
MDA-MB-468 [19] = experiment: Antitumor activity against human MDA-MB-468 cells xenografted in nude CD1 mouse assessed as tumor size of initial size at 1.5 mg/kg/day, ip measured after 7 weeks (reference value: 278 to 657%); assay type: functional
Summary of the method: (§6)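 Female athymic nude mice (35 days, 20-22 g) received 2 million MDA-MB-468 cells s.c. in the flank, suspended in 1:1 matrigel/DMEM. Mice with palpable tumours were given 1.5 mg/kg i.p. or vehicle, 11 mice per group. Tumour size was measured by caliper every 7 days and body weight was recorded regularly.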

MCF7 = experiment: Growth inhibition of human MCF7 cells after 48 hrs by SRB assay; assay type: functional; conditions: MCF7, 48 h; summary of the method: as §1
[20] = Toxicity in CD1 mouse xenografted with human MDA-MB-468 cells assessed as body weight change at 1.5 mg/kg/day, ip measured after 7 weeks; assay type: organism-based; conditions: in vivo, 1176 h; summary of the method: as §6
DNA = experiment: Induction of DNA cross-linking activity in human CLL-derived lymphocytes assessed as increase in gammaH2AX formation at 10 uM after 24 hrs by flow cytometry; assay type: functional, cell-based
Summary of the method: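 Primary CLL lymphocytes from 3 patients were treated for 24 h at 10 µM or 1 µM, depending on compound. H2AX phosphorylation (% γH2AX) was measured by flow cytometry.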

Malme-3M = experiment: Growth inhibition of human MALME-3M cells after 48 hrs by SRB assay; assay type: functional; summary of the method: as §1
dsDNA [21] = experiment: Induction of DNA-interstanded-cross-link formation in [32P]-labeled 49-mer duplex DNA (unknown origin) at 1 mM in absence of H2O2 after 16 hrs by PAGE relative to control; assay type: functional; summary of the method: as §3
Lymphocyte [22] = experiment: Induction of apoptosis in human lymphocytes at 10 uM after 24 hrs by Annexin V-FITC/propidium iodide-staining based flow cytometry; assay type: cell-based
Summary of the method: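 Normal PBMCs from 3 donors were isolated on Ficoll and treated at 10 µM. Apoptosis was measured by annexin V-FITC/PI flow cytometry against time-matched untreated controls.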

COC(=O)[C@H](N)CSCc1cc(B(O)O)ccc1N(CCCl)CCCl showed a GI50 (IGROV-1) of 3320 nM, a GI50 (HOP-92) of 560 nM and a remaining at 96 h, 10000 µM [1] of 85%. It also gave a GI50 (SNB-75) of 850 nM, a GI50 (RPMI-8226) of 2620 nM and a solubility [2] of 231 µM (≈ 94.5 µg/mL). For the same compound, the Drug metabolism [3] was “Metabolite detected”, the Activity [4] was “Non-Toxic” and the GI50 (K562) was 3250 nM. The GI50 (CCRF-CEM) was 540 nM, the Activity (dsDNA [5]) was less than 65% and the Drug metabolism [6] was “Metabolite detected”. The GI50 (HT-29) was 4030 nM, the GI50 (SR) was 280 nM and the Stability [7] was “Stable”. For the same compound, the Drug metabolism [8] was “Metabolite detected”, the solubility [9] was “Insoluble” and the remaining at 48 h, 10000 µM [10] was 92%. For the same compound, the remaining at 48 h, 10000 µM [11] was 92%, the GI50 (MOLT-4) was 600 nM and the remaining at 96 h, 10000 µM [12] was 85%. It also gave a remaining at 48 h [13] of 70%, a remaining at 24 h [14] of 90% and a pIC50 (MDA-MB-468 [15]) of 5.47. The GI50 (MDA-MB-468 [16]) was 1490 nM, the Activity (Lymphocyte [17]) was “Active” and the GI50 (SK-OV-3) was 1460 nM. The pIC50 [18] was 6.11 to 8.52, the Activity (MDA-MB-468 [19]) was 58 - 178% and the GI50 (MCF7) was 720 nM. For the same compound, the Activity [20] was “Non-Toxic”, the Activity (DNA) was “Active” and the GI50 (Malme-3M) was 2390 nM. For the same compound, the Activity (dsDNA [21]) was 1.5 to 15% and the Activity (Lymphocyte [22]) was “Non-Toxic”.
